In ChEMBL document CHEMBL3596088, “Deepening the Topology of the Translocator Protein Binding Site by Novel N,N-Dialkyl-2-arylindol-3-ylglyoxylamides” (J Med Chem, 2015):

How the values were obtained:
Rattus norvegicus = organism: Rattus norvegicus; assay: Inhibition of [3H]flumazenil binding to benzodiazepine receptor in rat cerebral cortex membranes at 10 uM incubated for 90 mins; assay type: cell membranes; conditions: Membrane
Summary of the method: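 Crude rat cerebral cortex membrane fraction from differential centrifugation, washed to remove endogenous GABA. Incubated with 0.4 nM [3H]Ro15-1788 (flumazenil) for 90 min at 0 °C in 50 mM Tris-citrate, pH 7.4. Test compound at 10 μM; result given as percent inhibition of binding.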

Translocator protein = Translocator protein (Rattus norvegicus, UniProt P16257); assay: Inhibition of [3H]PK11195 binding to TSPO in rat kidney mitochondrial membranes; assay type: cell membranes
Translocator protein, sequence (P16257 whole entry, looked up): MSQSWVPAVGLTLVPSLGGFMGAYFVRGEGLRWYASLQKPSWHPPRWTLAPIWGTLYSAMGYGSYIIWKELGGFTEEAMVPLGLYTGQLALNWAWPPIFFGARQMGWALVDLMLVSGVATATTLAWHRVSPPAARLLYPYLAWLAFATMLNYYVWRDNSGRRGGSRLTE

Work on `CCCCN(CCCC)C(=O)C(=O)c1c(-c2ccc(N)cc2)[nH]c2ccccc12` yielded an inhibition (Rattus norvegicus) of 0% and a Ki (Translocator protein) of 133 nM.

Molecule `CCCN(CCC)C(=O)C(=O)c1c(-c2ccc(C(=O)O)cc2)[nH]c2ccccc12` has an inhibition (Rattus norvegicus) of 0% and a Ki (Translocator protein) of 343 nM.

In the case of `CCCCCCN(CCCCCC)C(=O)C(=O)c1c(-c2ccsc2)[nH]c2ccccc12`, the inhibition (Rattus norvegicus) is reported as 0% and the Ki (Translocator protein) is reported as 0.89 nM.

`CCCCCCN(CCCCCC)C(=O)C(=O)c1c(-c2ccc(N)cc2)[nH]c2ccccc12` showed an inhibition (Rattus norvegicus) of 0% and a Ki (Translocator protein) of 4.2 nM.

With `CCN(Cc1ccccc1)C(=O)C(=O)c1c(-c2ccc3ccccc3c2)[nH]c2ccccc12` the inhibition (Rattus norvegicus) was 0% and the Ki (Translocator protein) was 0.51 nM.

Molecule `CCCN(CCC)C(=O)C(=O)c1c(-c2ccc(OC)cc2)[nH]c2ccccc12` has an inhibition (Rattus norvegicus) of 0% and a Ki (Translocator protein) of 5.8 nM.

`CCCCN(CCCC)C(=O)C(=O)c1c(-c2ccsc2)[nH]c2ccccc12` showed an inhibition (Rattus norvegicus) of 0% and a Ki (Translocator protein) of 2.8 nM.

`CCCN(CCC)C(=O)C(=O)c1c(-c2ccc(N)cc2)[nH]c2ccccc12` was tested, and the inhibition (Rattus norvegicus) was 0% and the Ki (Translocator protein) was 44.4 nM.

`CCCN(CCC)C(=O)C(=O)c1c(-c2ccc3ccccc3c2)[nH]c2ccccc12` gave an inhibition (Rattus norvegicus) of 0%.

For `CCCCCCN(CCCCCC)C(=O)C(=O)c1c(-c2ccc(OC)cc2)[nH]c2ccccc12`, the inhibition (Rattus norvegicus) was 0% and the Ki (Translocator protein) was 4 nM.

With `CCC(C)N(C)C(=O)c1cc2ccccc2c(-c2ccccc2Cl)n1` (configuration not stated) the inhibition (Rattus norvegicus) was 0%.

Molecule `CCCCCCN(CCCCCC)C(=O)C(=O)c1c(-c2ccc(-c3ccccc3)cc2)[nH]c2ccccc12` has an inhibition (Rattus norvegicus) of 0% and a Ki (Translocator protein) of 1.8 nM.

With `CCCCCN(C)C(=O)C(=O)c1c(-c2ccc3ccccc3c2)[nH]c2ccccc12` the inhibition (Rattus norvegicus) was 0% and the Ki (Translocator protein) was 0.37 nM.

In the case of `CCCCN(CCCC)C(=O)C(=O)c1c(-c2ccc(C(=O)O)cc2)[nH]c2ccccc12`, the inhibition (Rattus norvegicus) is reported as 0% and the Ki (Translocator protein) is reported as 406 nM.

In the case of `CCCN(CCC)C(=O)C(=O)c1c(-c2ccc(O)cc2)[nH]c2ccccc12`, the inhibition (Rattus norvegicus) is reported as 0% and the Ki (Translocator protein) is reported as 16.1 nM.

For `CCCCN(CCCC)C(=O)C(=O)c1c(-c2ccc(C(=O)OC)cc2)[nH]c2ccccc12`, the inhibition (Rattus norvegicus) was 0% and the Ki (Translocator protein) was 2.7 nM.

`CCCCN(CCCC)C(=O)C(=O)c1c(-c2ccc3ccccc3c2)[nH]c2ccccc12` was tested, and the inhibition (Rattus norvegicus) was 0% and the Ki (Translocator protein) was 0.54 nM.

`CCCCN(C)C(=O)C(=O)c1c(-c2ccc3ccccc3c2)[nH]c2ccccc12` was tested, and the inhibition (Rattus norvegicus) was 0% and the Ki (Translocator protein) was 0.56 nM.

`CCCCCCN(CCCCCC)C(=O)C(=O)c1c(-c2ccc(O)cc2)[nH]c2ccccc12` gave an inhibition (Rattus norvegicus) of 0% and a Ki (Translocator protein) of 6.3 nM.

With `CCCCN(CC)C(=O)C(=O)c1c(-c2ccc3ccccc3c2)[nH]c2ccccc12` the inhibition (Rattus norvegicus) was 0% and the Ki (Translocator protein) was 0.51 nM.

Work on `CCCN(CCC)C(=O)C(=O)c1c(-c2ccc(-c3ccccc3)cc2)[nH]c2ccccc12` yielded an inhibition (Rattus norvegicus) of 0% and a Ki (Translocator protein) of 0.53 nM.

For `CCCN(CCC)C(=O)C(=O)c1c(-c2ccc(C(=O)OC)cc2)[nH]c2ccccc12`, the inhibition (Rattus norvegicus) was 0% and the Ki (Translocator protein) was 3.1 nM.

For `CCCCN(CCCC)C(=O)C(=O)c1c(-c2ccc(-c3ccccc3)cc2)[nH]c2ccccc12`, the inhibition (Rattus norvegicus) was 0% and the Ki (Translocator protein) was 5.5 nM.

`CCCN(CCC)C(=O)C(=O)c1c(-c2ccsc2)[nH]c2ccccc12` was tested, and the inhibition (Rattus norvegicus) was 0% and the Ki (Translocator protein) was 1.2 nM.

`CN1C(=O)CN=C(c2ccc(Cl)cc2)c2cc(Cl)ccc21` showed an inhibition (Rattus norvegicus) of 0%.

In the case of `CCCCCCN(CCCCCC)C(=O)C(=O)c1c(-c2ccc3ccccc3c2)[nH]c2ccccc12`, the inhibition (Rattus norvegicus) is reported as 0% and the Ki (Translocator protein) is reported as 0.52 nM.

With `CCCCCCN(CCCCCC)C(=O)C(=O)c1c(-c2ccc(C(=O)O)cc2)[nH]c2ccccc12` the inhibition (Rattus norvegicus) was 0% and the Ki (Translocator protein) was 184 nM.

In the case of `CCCCN(CCCC)C(=O)C(=O)c1c(-c2ccc(O)cc2)[nH]c2ccccc12`, the inhibition (Rattus norvegicus) is reported as 0% and the Ki (Translocator protein) is reported as 25.7 nM.

Molecule `CCCCN(CCCC)C(=O)C(=O)c1c(-c2ccc(OC)cc2)[nH]c2ccccc12` has an inhibition (Rattus norvegicus) of 0% and a Ki (Translocator protein) of 20.3 nM.

In the case of `CCCCCCN(CCCCCC)C(=O)C(=O)c1c(-c2ccc(C(=O)OC)cc2)[nH]c2ccccc12`, the inhibition (Rattus norvegicus) is reported as 0% and the Ki (Translocator protein) is reported as 3.3 nM.
